Experimental data taken from ChEMBL document CHEMBL1821590, “Novel dihydropyrimidines and its pyrazole derivatives: synthesis and pharmacological screening” (Eur J Med Chem, 2011).
Converted amounts (≈) assume the structure as drawn.

Assays:
Type in all cases: functional
[1] = tested on: Candida albicans; test: Antimicrobial activity against Candida albicans at 25 ug/ml by paper disc method; settings: read-out: IZ
Procedure, shortened: (§1)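 Paper disc method against A. niger and C. albicans, with compounds at 25, 50 and 100 µg/mL. Amphotericin-B as standard.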

[2] = tested on: Pseudomonas aeruginosa; test: Antimicrobial activity against Pseudomonas aeruginosa at 25 ug/ml by agar plate diffusion technique; settings: read-out: IZ
Procedure, shortened: (§2)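 Agar plate diffusion against E. coli, P. aeruginosa, S. aureus and B. subtilis, with compounds at 25, 50 and 100 µg/mL. Streptomycin as standard.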

[3] = tested on: Metaphire posthuma; test: Anthelmintic activity against Pheretima posthuma assessed as time taken for complete parasite paralysis at 0.2% w/v
Procedure, shortened: (§3)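 Earthworms (Pheretima posthuma) exposed to test solutions at 0.1, 0.2 and 0.5% w/v; time in minutes to complete paralysis (worms motionless) recorded. Albendazole as standard. Mean of three determinations ± S.D.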

[4] = tested on: Aspergillus niger; test: Antimicrobial activity against Aspergillus niger at 25 ug/ml by paper disc method; settings: read-out: IZ; procedure, shortened: as §1
[5] = tested on: Bacillus subtilis; test: Antimicrobial activity against Bacillus subtilis at 50 ug/ml by agar plate diffusion technique; settings: read-out: IZ; procedure, shortened: as §2
[6] = tested on: Metaphire posthuma; test: Anthelmintic activity against Pheretima posthuma assessed as time taken for complete parasite paralysis at 0.1% w/v; procedure, shortened: as §3
[7] = Antioxidant activity assessed as inhibition of lipid peroxidation using egg lecithin liposomes incubated for 1 hr
Procedure, shortened: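 Egg lecithin (3 mg/mL, phosphate buffer pH 7.4) sonicated 10 min to form liposomes. Sample or ascorbic acid (12.5–100 µg/mL) added. Peroxidation induced with FeCl3 and L-ascorbic acid, 1 h at 37 °C. Stopped with HCl/TCA/TBA/BHA, boiled 15 min, centrifuged, supernatant read at 532 nm. Triplicate. % inhibition vs control. IC50 derived.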

[8] = tested on: Staphylococcus aureus; test: Antimicrobial activity against Staphylococcus aureus at 100 ug/ml by agar plate diffusion technique; settings: read-out: IZ; procedure, shortened: as §2
[9] = tested on: Metaphire posthuma; test: Anthelmintic activity against Pheretima posthuma assessed as time taken for parasite death at 0.2% w/v
Procedure, shortened: (§4)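 Earthworms (Pheretima posthuma, spelled Perituma posthuma in text) exposed to test compounds at 0.1, 0.2 and 0.5% w/v. Albendazole served as standard, with an untreated control. Paralysis was recorded as the time until worms became motionless, then time to death was recorded, in minutes. Each value is the mean of three determinations with S.D.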

[10] = tested on: Metaphire posthuma; test: Anthelmintic activity against Pheretima posthuma assessed as time taken for parasite death at 0.5% w/v; procedure, shortened: as §4
[11] = tested on: Escherichia coli; test: Antimicrobial activity against Escherichia coli at 50 ug/ml by agar plate diffusion technique; settings: read-out: IZ; procedure, shortened: as §2
[12] = Antiinflammatory activity assessed as inhibition of albumin denaturation at 100 ug/ml by UV-visible spectrophotometry
Procedure, shortened: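 Compounds dissolved in minimal DMF, diluted in PBS pH 7.4 (final DMF <2.5%). 1 mL test solution (100 µg/mL) plus 1 mL 1% albumin in PBS, 15 min at 27 ± 1 °C, then heated 10 min at 60 ± 1 °C. After cooling, turbidity read at 660 nm. % inhibition = [(Vt/Vc) − 1] × 100 against a no-drug control. Triplicate, averaged. Diclofenac standard.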

[13] = tested on: Bacillus subtilis; test: Antimicrobial activity against Bacillus subtilis at 100 ug/ml by agar plate diffusion technique; settings: read-out: IZ; procedure, shortened: as §2
[14] = tested on: Staphylococcus aureus; test: Antimicrobial activity against Staphylococcus aureus at 25 ug/ml by agar plate diffusion technique; settings: read-out: IZ; procedure, shortened: as §2
[15] = tested on: Aspergillus niger; test: Antimicrobial activity against Aspergillus niger at 50 ug/ml by paper disc method; settings: read-out: IZ; procedure, shortened: as §1
[16] = tested on: Metaphire posthuma; test: Anthelmintic activity against Pheretima posthuma assessed as time taken for complete parasite paralysis at 0.5% w/v; procedure, shortened: as §3
[17] = Antioxidant activity assessed as potassium ferricyanide ion reducing power after 20 mins
Procedure, shortened: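 Oyaizu method. Samples or ascorbic acid in DMF (12.5–100 µg/mL) mixed with 0.2 M phosphate buffer pH 6.6 and 1% potassium ferricyanide, 20 min at 50 °C. 10% TCA added, centrifuged. Supernatant mixed with water and 0.1% FeCl3, read at 700 nm. % = [(Vt/Vc) − 1] × 100. IC50 derived.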

[18] = tested on: Pseudomonas aeruginosa; test: Antimicrobial activity against Pseudomonas aeruginosa at 100 ug/ml by agar plate diffusion technique; settings: read-out: IZ; procedure, shortened: as §2
[19] = tested on: Aspergillus niger; test: Antimicrobial activity against Aspergillus niger at 100 ug/ml by paper disc method; settings: read-out: IZ; procedure, shortened: as §1
[20] = tested on: Escherichia coli; test: Antimicrobial activity against Escherichia coli at 25 ug/ml by agar plate diffusion technique; settings: read-out: IZ; procedure, shortened: as §2
[21] = tested on: Bacillus subtilis; test: Antimicrobial activity against Bacillus subtilis at 25 ug/ml by agar plate diffusion technique; settings: read-out: IZ; procedure, shortened: as §2
[22] = tested on: Metaphire posthuma; test: Anthelmintic activity against Pheretima posthuma assessed as time taken for parasite death at 0.1% w/v; procedure, shortened: as §4
[23] = tested on: Candida albicans; test: Antimicrobial activity against Candida albicans at 50 ug/ml by paper disc method; settings: read-out: IZ; procedure, shortened: as §1
[24] = tested on: Escherichia coli; test: Antimicrobial activity against Escherichia coli at 100 ug/ml by agar plate diffusion technique; settings: read-out: IZ; procedure, shortened: as §2
[25] = tested on: Pseudomonas aeruginosa; test: Antimicrobial activity against Pseudomonas aeruginosa at 50 ug/ml by agar plate diffusion technique; settings: read-out: IZ; procedure, shortened: as §2
[26] = tested on: Candida albicans; test: Antimicrobial activity against Candida albicans at 100 ug/ml by paper disc method; settings: read-out: IZ; procedure, shortened: as §1
[27] = Antioxidant activity assessed as hydrogen peroxide scavenging activity after 10 mins
Procedure, shortened: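 H2O2 (20 mM) in PBS pH 7.4. 1 mL of sample or ascorbic acid in methanol (12.5–100 µg/mL) added to 2 mL H2O2 solution. A230 read after 10 min. % inhibition = [1 − (Vt/Vc)] × 100. Triplicate, averaged. IC50 derived from % inhibition across concentrations.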

[28] = Antioxidant activity assessed as nitric oxide radical scavenging activity after 150 mins
Procedure, shortened: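 10 mM sodium nitroprusside (4 mL), PBS pH 7.4 (1 mL) and sample or ascorbic acid in DMSO (1 mL, 12.5–100 µg/mL), incubated 150 min at 25 °C. Nitrite detected with sulphanilic acid (5 min) then naphthylethylenediamine (30 min, diffused light). Read at […]. Triplicate. % inhibition = [1 − (Vt/Vc)] × 100. IC50 derived from it.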

[29] = tested on: Staphylococcus aureus; test: Antimicrobial activity against Staphylococcus aureus at 50 ug/ml by agar plate diffusion technique; settings: read-out: IZ; procedure, shortened: as §2

Structure (SMILES)	zone of inhibition at 25 µg/mL [1] [mm]	zone of inhibition at 25 µg/mL [2] [mm]	Time [3] [min]	zone of inhibition at 25 µg/mL [4] [mm]	zone of inhibition at 50 µg/mL [5] [mm]	Time [6] [min]	IC50 [7] [µg/mL]	zone of inhibition at 100 µg/mL [8] [mm]	Time [9] [min]	Time [10] [min]	zone of inhibition at 50 µg/mL [11] [mm]	inhibition [12] [%]	zone of inhibition at 100 µg/mL [13] [mm]	zone of inhibition at 25 µg/mL [14] [mm]	zone of inhibition at 50 µg/mL [15] [mm]	Time [16] [min]	IC50 [17] [µg/mL]	zone of inhibition at 100 µg/mL [18] [mm]	zone of inhibition at 100 µg/mL [19] [mm]	zone of inhibition at 25 µg/mL [20] [mm]	further results
CSc1nc(-c2ccccc2Cl)c(C#N)c(=O)n1C	9.18	8.52	40.27	10.6	19.3	55.29	72 (≈ 247 µM)	16.8	55.8	50.24	10.2	72.2	28.8	9.4	10.6	40.61	76 (≈ 260 µM)	12	17.5	9.64	zone of inhibition at 25 µg/mL [21]: 14.2 mm; Time [22]: 72.39 min; zone of inhibition at 50 µg/mL [23]: 13.8 mm; zone of inhibition at 100 µg/mL [24]: 12.4 mm; zone of inhibition at 50 µg/mL [25]: 10.4 mm; zone of inhibition at 100 µg/mL [26]: 20.8 mm; IC50 [27]: 67 µg/mL (≈ 230 µM); IC50 [28]: 81 µg/mL (≈ 278 µM); zone of inhibition at 50 µg/mL [29]: 12.3 mm
CCOC(=O)c1cnn(-c2nc(-c3ccccc3O)c(C#N)c(=O)n2C)c1N	10.6	10.2	40.03	9.21	14.2	43.09	57 (≈ 150 µM)	22.8	49.54	47.23	17.3	54.4	23.1	12.3	12.6	38.52	48 (≈ 126 µM)	21.1	18.1	13.5	zone of inhibition at 25 µg/mL [21]: 13.9 mm; Time [22]: 55.2 min; zone of inhibition at 50 µg/mL [23]: 14.5 mm; zone of inhibition at 100 µg/mL [24]: 24.4 mm; zone of inhibition at 50 µg/mL [25]: 15 mm; zone of inhibition at 100 µg/mL [26]: 15.5 mm; IC50 [27]: 58 µg/mL (≈ 152 µM); IC50 [28]: 64 µg/mL (≈ 168 µM); zone of inhibition at 50 µg/mL [29]: 17.4 mm
CSc1nc(-c2ccccc2O)c(C#N)c(=O)n1C	8.84	6.36	39.46	8	16.9	40.28	44 (≈ 161 µM)	11.2	48.34	45.3	9.16	51.9	25.5	8.14	9.46	35.14	52 (≈ 190 µM)	10.8	15.4	6.25	zone of inhibition at 25 µg/mL [21]: 12.8 mm; Time [22]: 50.82 min; zone of inhibition at 50 µg/mL [23]: 12.6 mm; zone of inhibition at 100 µg/mL [24]: 11.3 mm; zone of inhibition at 50 µg/mL [25]: 8.16 mm; zone of inhibition at 100 µg/mL [26]: 20 mm; IC50 [27]: 39 µg/mL (≈ 143 µM); IC50 [28]: 58 µg/mL (≈ 212 µM); zone of inhibition at 50 µg/mL [29]: 9.33 mm
